Measured values published in ChEMBL document CHEMBL1125865, “Synthesis, antibacterial activities, and pharmacological properties of enantiomers of temafloxacin hydrochloride” (J Med Chem, 1991).

How the values were obtained:
[1] = tested on: Rattus norvegicus; test: Effect on the spontaneous locomotor activity of rats at 0-15 min upon po administration of the compounds at a dose of 30 mg/kg; type: functional
In short: (§1)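 Rats were given test agent or methylcellulose vehicle (ip or po, per line), with treatments in random order. 30 min after dosing, each rat went into an individual circular activity chamber. Locomotion was counted as photocell-beam interruptions, recorded at 15 and 60 min from test start and reported as mean counts ± SEM.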

[2] = tested on: Rattus norvegicus; test: Effect on the spontaneous locomotor activity of rats at 0-15 min upon ip administration of the compounds at a dose of 1 mg/kg; type: functional; conditions: route intraperitoneal; in short: as §1

Compound | Mean activity counts [1] | Mean activity counts [2]
CCn1cc(C(=O)O)c(=O)c2cc3c(cc21)OCO3 [OXOLINIC ACID] | 972 | 
CN[C@@H](C)Cc1ccccc1 [METHAMPHETAMINE] |  | 1462
